# Measurements collected from several papers.
# Compare with care: the assays were run in different laboratories.
# CHRM4: Muscarinic acetylcholine receptor M4 (CHRM4, Homo sapiens, UniProt P08173)
# CA9: Carbonic anhydrase 9 (CA9, Homo sapiens, UniProt Q16790)
# MAOB: Amine oxidase [flavin-containing] B (MAOB, Homo sapiens, UniProt P27338)
# Adora1: Adenosine receptor A1 (Adora1, Rattus norvegicus, UniProt P25099)
# EDNRB: Endothelin receptor type B (EDNRB, Homo sapiens, UniProt P24530)
# KCNU1: KCNU1 (Homo sapiens, UniProt A8MYU2)
SMILES,target,assay,system,setting,inhibition [%]
N#Cc1cc(Cn2c(N3CCCC3)nc3ccccc32)ccc1F,CHRM4,ligand displacement,,10 µM,-6.19
CCOC(=O)C1CSc2[nH]c(=O)sc2C1c1cn(-c2ccccc2)nc1-c1ccc(Cl)cc1 (centres unmarked),CA9,"enzyme activity, inhibitor",,10 µM,86.3
CNC(=O)c1csc(Nc2cccc(C)n2)n1,MAOB,"enzyme activity, inhibitor, fluorescence",,30 µM,53
CCN1CCCn2c1nc1c2c(=O)n(C)c(=O)n1C,Adora1,"ligand displacement, radioligand",,"25 µM, cell membranes",42
O=C1NC(=S)C(=Cc2cn(-c3ccccc3)nc2-c2ccc(Br)cc2)S1,CA9,"enzyme activity, inhibitor",,1 µM,66.2
O=C(Nc1ccc(S(=O)(=O)N2CCC(Cl)CC2)cc1)c1ccc([N+](=O)[O-])o1,EDNRB,"ligand displacement, radioligand",,10 µM,3
CCOC(=O)C1CSc2[nH]c(=O)sc2C1c1cn(-c2ccccc2)nc1-c1ccc(Br)cc1 (centres unmarked),CA9,"enzyme activity, inhibitor",,100 µM,91.6
Oc1cccc(Nc2nc(-c3ccc(F)cc3F)cs2)c1,EDNRB,cell-free assay,,10 µM,-4.3
N=c1n(CCN2CCCCC2)c2ccccc2n1CC(O)c1cccc(Br)c1 (centres unmarked),KCNU1,"ion current, inhibitor, patch clamp",HEK293,10 µM,17
Cc1ccc(NC(=O)c2cc(Cl)ccc2O)cc1[N+](=O)[O-],MAOB,"enzyme activity, inhibitor",,"1 µM, 20 min",85
COc1ccc(C=NNC(=O)Cn2cnc3ccccc32)c(O)c1,MAOB,"enzyme activity, inhibitor, fluorescence",,1 µM,65
CN(C)C1CCN(CC#Cc2nn(C3CCCC3)c3nc(NCc4ccccc4)ncc23)C1 (centres unmarked),"Serine/threonine-protein kinase 26 (STK26, Homo sapiens, UniProt Q9P289)","enzyme activity, inhibitor, FRET",,10 µM,78
Cc1ccc(-c2nn(-c3ccccc3)cc2C2c3sc(=O)[nH]c3SC3C(=O)N(c4ccccc4)C(=O)C32)cc1 (centres unmarked),CA9,"enzyme activity, inhibitor",,10 µM,77.9
O=C(c1ccc(Cl)cc1)N(Cc1ccccc1)C1CCCCC1,"Beta-1 adrenergic receptor (ADRB1, Homo sapiens, UniProt P08588)",cell-free assay,,10 µM,-27.9
CCN(Cc1ccccc1C(F)(F)F)C(=O)C1CCN(S(=O)(=O)c2ccc3[nH]ncc3c2)CC1,EDNRB,"ligand displacement, radioligand",,10 µM,8
COc1cc(NC(C)=O)c(Cl)cc1C(=O)Nc1nccs1,CHRM4,cell-free assay,,10 µM,16.7
O=C(Nc1ccc([N+](=O)[O-])cc1Cl)c1ccccc1,MAOB,"enzyme activity, inhibitor",,"1 µM, 20 min",25
CCOC(=O)C1CSc2[nH]c(=O)sc2C1c1cn(-c2ccccc2)nc1-c1ccc(C)cc1 (centres unmarked),CA9,"enzyme activity, inhibitor",,10 nM,18.9
O=C(Nc1ccccc1Cl)c1ccc([N+](=O)[O-])cc1Cl,MAOB,"enzyme activity, inhibitor",,"1 µM, 20 min",6
Cc1ccc(C(=O)Nc2ccc(S(=O)(=O)O)c3cc(S(=O)(=O)O)cc(S(=O)(=O)O)c23)cc1NC(=O)c1cccc(NC(=O)Nc2cccc(C(=O)Nc3cc(C(=O)Nc4ccc(S(=O)(=O)O)c5cc(S(=O)(=O)O)cc(S(=O)(=O)O)c45)ccc3C)c2)c1,"NAD-dependent protein deacylase sirtuin-5, mitochondrial (SIRT5, Homo sapiens, UniProt Q9NXA8)","enzyme activity, inhibitor",,1 mM,> 60
O=C(Nc1ccc(C(F)(F)F)cc1C(F)(F)F)c1cc(Cl)ccc1O,MAOB,"enzyme activity, inhibitor",,"1 µM, 20 min",84
CCOC(=O)C1CSc2[nH]c(=O)sc2C1c1cn(-c2ccccc2)nc1-c1ccc(OC)cc1 (centres unmarked),CA9,"enzyme activity, inhibitor",,1 µM,71.4
CCOc1ccc(C(=O)Nc2ccc([N+](=O)[O-])cc2Cl)cc1OCC,MAOB,"enzyme activity, inhibitor",,"1 µM, 20 min",34
CCCC(C)N1CCCn2c1nc1c2c(=O)n(C)c(=O)n1C (centres unmarked),Adora1,"ligand displacement, radioligand",,"25 µM, cell membranes",19
COc1cc(N)ccc1NC(=O)c1ccccc1,MAOB,"enzyme activity, inhibitor",,"1 µM, 20 min",1
CCN(CC)c1ccc(C2Nc3ccc(C(=O)c4ccccc4)cc3NC3=C2C(=O)CC(C)(C)C3)cc1 (centres unmarked),CHRM4,"ligand displacement, radioligand",,10 µM,-1
O=C(Nc1ccc(Br)cc1)c1ccccn1,MAOB,"enzyme activity, inhibitor",,"1 µM, 20 min",85
CCCCCC(C)N1CCCn2c1nc1c2c(=O)n(C)c(=O)n1C (centres unmarked),Adora1,"ligand displacement, radioligand",,"25 µM, cell membranes",30
N#CC1CSc2[nH]c(=O)sc2C1c1cn(-c2ccccc2)nc1-c1ccc(Br)cc1 (centres unmarked),CA9,"enzyme activity, inhibitor",,0.1 µM,60.1
O=C(Nc1ccc([N+](=O)[O-])cc1Cl)c1cc2ccccc2s1,MAOB,"enzyme activity, inhibitor",,"1 µM, 20 min",40
CC(C)CC(C)N1CCCn2c1nc1c2c(=O)n(C)c(=O)n1C (centres unmarked),Adora1,"ligand displacement, radioligand",,"25 µM, cell membranes",30
O=c1c2ccccc2c(Cc2ccc(Cl)cc2)nn1C1CCCNCC1 (centres unmarked),KCNU1,"ion current, inhibitor, patch clamp",HEK293,10 µM,34
